Bioassay records deposited in PubChem BioAssay by several laboratories.
NPY-Y1 antag = NPY-Y1 receptor antagonists, primary screen, cell-based; AID 1040, 2008; inhibition, % at 3.6 µM; HEK293-CNG Y1 cells, membrane potential fluorescence; NPY at EC95, then isoproterenol; 1% of 200,000 active;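 active means inhibition above the campaign mean inhibition of all tested compounds plus 3 SD, cut at about 20% in these data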;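 further: 0% = DMSO wells given NPY plus isoproterenol and 100% = isoproterenol alone without NPY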
Target sequence (P25929 whole entry, looked up): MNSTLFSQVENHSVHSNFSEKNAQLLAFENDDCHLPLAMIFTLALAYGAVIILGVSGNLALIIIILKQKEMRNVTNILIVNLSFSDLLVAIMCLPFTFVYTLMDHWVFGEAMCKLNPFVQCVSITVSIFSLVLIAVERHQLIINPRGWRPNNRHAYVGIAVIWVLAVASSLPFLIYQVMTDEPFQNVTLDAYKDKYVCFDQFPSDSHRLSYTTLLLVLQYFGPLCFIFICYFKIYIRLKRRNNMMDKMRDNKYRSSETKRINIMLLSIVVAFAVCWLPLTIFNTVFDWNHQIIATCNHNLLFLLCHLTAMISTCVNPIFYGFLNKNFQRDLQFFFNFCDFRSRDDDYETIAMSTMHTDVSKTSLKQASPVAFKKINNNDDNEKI
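System: HEK293 cells with Y1 receptor plus CNG channel / Probe or stimulus: NPY 25 nM then isoproterenol 1 µM plus Ro 20-1724 25 µM / Compound: one concentration, 3.6 µM, in 0.4% DMSO / Schedule: compound incubation 1 h at room temperature, readout 45 min post-stimulation / Measured by: membrane potential fluorescence / Read-out: % inhibition of NPY effect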
NPY1 pot ag = NPY-Y1 receptor potentiators or agonists, primary screen, cell-based; Neuropeptide Y receptor type 1 (Homo sapiens), P25929; NPY-Y1 expressing cells, potentiator/agonist activation; activation, % at 3.6 µM; 0.37% of 220,000 active; AID 1304, 2008; in the data active means activation above about 33%, passing the limit was not always enough;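 further: cells stimulated with NPY at EC10 then isoproterenol at EC100; 0% = low agonist plus stimulus and 100% = saturating agonist plus stimulus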
NPY-Y2 PAM-ag = NPY-Y2 potentiators or agonists, primary screen, cell-based. cells expressing NPY-Y2, potentiator/agonist read-out. activation, % at 3.6 µM. 0.45% of 220,000 active; in the data active means activation above about 27%;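 further: cells stimulated with NPY near EC25 plus isoproterenol at EC100; 0% = vehicle plus submaximal agonist and 100% = vehicle plus saturating agonist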
NPY-Y2 antag = NPY-Y2 receptor antagonists, primary screen, cell-based. 0.99% of 140,000 active. NPY-Y2 expressing cells, antagonist mode. inhibition, % at 2.7 µM. AID 793, 2007;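 further: 0% = vehicle with agonist challenge and 100% = reference antagonist with challenge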
EP2 antag = human EP2 receptor antagonists, primary screen, TR-FRET cAMP, C6 glioma cells | inhibition, % at 25 µM | C6 glioma cells expressing human EP2; cells stimulated with saturating PGE2 | AID 1422, 2008 | 0.52% of 260,000 active;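 active means percent inhibition above 40 after rounding to a whole number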;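 further: rat C6 glioma host cells with rolipram phosphodiesterase inhibitor present; the protocol text gives 20 µM as final concentration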
EP2 modulator = EP2 receptor modulators, cAMP readout, primary screen, cell-based, HTRF cAMP, PGE2 stimulation; AID 940, 2007; EP2-expressing cells, cAMP HTRF FRET, PGE2 co-stimulation; Prostaglandin E2 receptor EP2 subtype (Homo sapiens), P43116; induction, % at 25 µM; 0.83% of 260,000 active;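 active means compounds whose cAMP rise, as percent of the full-agonist control response, exceeds 60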;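 further: rat C6 glioma line stably carrying human EP2 under a CMV promoter; the protocol text gives 20 µM as final concentration; 100% = response of wells given 1 µM PGE2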
NPY1 antag conf = NPY-Y1 receptor antagonists, retest of hits, confirmation, HEK293-CNG cells, membrane potential fluorescence, triplicate | shares compounds with NPY-Y1 antag | cAMP; NPY challenge against isoproterenol-raised cAMP | inhibition, % at 3.6 µM | 21% of 1,200 active | AID 1254, 2008; in the data active means inhibition above about 20%;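 further: 0% = vehicle with agonist plus stimulus and 100% = stimulus alone without agonist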
NPY-Y2 antag ct = NPY-Y2 receptor antagonists, selectivity check, confirmation, counter-screen for NPY-Y1 antagonist project, HEK293-CNG cells, membrane potential fluorescence, triplicate; AID 1255, 2008; 28% of 1,200 active; shares compounds with NPY-Y1 antag; antagonism; cells given NPY, then isoproterenol; inhibition, % at 3.6 µM;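 further: 0% = DMSO with agonist challenge and 100% = reference antagonist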
The depositor's hits bear a star; x = not tested or not shown. Hits are enriched below; roughly 2.8% of the tested compounds scored in any of these assays. Unless noted, no stated cut-off is given here; in the data, active means inhibition above about 17%; inactive means the rest.

SMILES	NPY-Y1 antag	NPY1 pot ag	NPY-Y2 PAM-ag	NPY-Y2 antag	EP2 antag	EP2 modulator	NPY1 antag conf	NPY-Y2 antag ct
Cc1ccc(Cn2nc(-c3ccccc3)nc2-c2ccccc2)cc1	25*	-13	-30	14	x	22	13	11
CCN1/C(=C\c2ccc3cccc(C)c3[n+]2C)C=Cc2cc(C)ccc21	x	x	x	x	12	-44	x	x
COc1ccc2[nH]c(C(=O)O)c(NS(=O)(=O)c3ccc(Cl)s3)c2c1	3	1	9	1	1	20	x	x
Cc1cccc(-c2nnc(N(C)C(=O)C3CCC3)s2)c1	x	x	x	x	10	-20	x	x
COc1cccc(C2=NOC(C(=O)NCc3cccs3)C2)c1 (centres undefined)	30*	-13	-48	7	6	8	3	15
CC(NC(=O)Cn1c(NCCO)nc2ccccc21)C1CC2CCC1C2 (centres undefined)	40*	-39	-12	x	7	-6	25*	12
CN(C)CCCOc1ccc(C(C)(C)c2ccccc2)cc1	23*	-49	-34	13	13	-29	14	23*
c1ccc(-n2cc(CN3CCCC(CN4CCCC4)C3)c(-c3ccc4c(c3)OCO4)n2)cc1 (centres undefined)	32*	-36	-25	x	10	-33	14	27*
CC1=C(C(=O)Nc2ccccn2)C(c2cn(C)nc2C)C2=C(CCCC2=O)N1 (centres undefined)	-4	-4	7	x	3	-4	x	x
CC(C)c1ccc(-c2nnn(CCC#N)n2)cc1	2	1	-10	x	6	-20	x	x
Cc1nc(NCc2ccccn2)c2c3c(sc2n1)CCCC3	46*	7	-13	x	10	5	15	9
COC(=O)c1c(NC(=O)C(C)C)sc(C(=O)Nc2ccccc2)c1C	x	x	x	x	7	-8	x	x
CCCC(c1nnnn1C(C)(C)C)N1CCN(Cc2ccccc2OC)CC1 (centres undefined)	22*	-10	-23	x	5	-20	7	5
Cc1cc2nc(SCCOC(=O)Nc3ccccc3)nc(C)c2cc1C	23*	-32	-3	6	6	-46	4	14
CC(C)(C)Nc1nc(N2CCCC2)nc(N2CCCC2)n1	19	18	11	15	12	2	x	x
CC1CCN(CCOc2ccccc2-c2ccccc2)CC1	6	-38	-11	13	12	28	x	x
O=C(c1nc2ccc(Cl)cn2c1CNCC[C@@H]1C[C@@H]2C=C[C@H]1C2)N1CCCCCCC1	18	3	-2	x	6	37	x	x
OC(COc1ccc2c(c1)CCC2)CN1CCN(c2ccccc2F)CC1 (centres undefined)	26*	-25	-30	10	18	-43	13	16
O=C1/C(=C\c2ccc(Br)o2)Cc2ccccc21	25*	-22	14	13	9	28	16	7
COc1ccc(C2C(Oc3ccccc3)C(=O)N2c2cc(C)ccc2C)cc1OC (centres undefined)	22*	4	-4	10	x	25	19	9
CCC(C)(C)n1nnnc1C(c1ccc2ncccc2c1)N1CCN(c2ccc(O)cc2)CC1 (centres undefined)	x	12	-32	x	8	-7	x	x
Cc1ccccc1NC(=O)C1CCCN(S(=O)(=O)c2cccc3cccnc23)C1 (centres undefined)	96*	8	-9	0	9	1	2	3
O=C(c1ccc(C(F)(F)F)cc1)C1CCCN(Cc2cccn2-c2ncccn2)C1 (centres undefined)	23*	-21	-29	x	8	9	16	18*
CO/N=C\C(=N\Nc1ccc(OC)cc1)C(=O)c1ccccc1	23*	-63	-23	11	11	62*	6	9
Cc1ccc(NC(=O)CSc2nc3ccccc3c(=O)n2CCCN2CCCCC2)cc1Cl	23*	-70	-60	x	7	-94	45*	55*
SMILES	NPY-Y1 antag	NPY1 pot ag	NPY-Y2 PAM-ag	NPY-Y2 antag	EP2 antag	EP2 modulator	NPY1 antag conf	NPY-Y2 antag ct
CO/N=C/C(=N\Nc1ccc(C)cc1)C(=O)c1ccc(OC)cc1	0	12	3	1	16	49	x	x
Nc1nn(-c2ccccc2)nc1C(=O)OCc1ccccc1F	30*	-27	-15	x	12	-25	8	7
COCCSc1ccccc1C(=O)Nc1nc2ccc(C)cc2s1	x	x	x	x	12	-4	x	x
CO[C@H]1/C=C/O[C@@]2(C)Oc3c(C)c(O)c4c(O)c(c(C=NN5CCN(C)CC5)c(O)c4c3C2=O)NC(=O)/C(C)=C\C=C\C(C)[C@H](O)[C@@H](C)[C@@H](O)[C@@H](C)[C@@H](OC(C)=O)[C@@H]1C (some centres undefined)	x	x	x	x	11	-4	x	x
COc1cccc(-c2nn(-c3ccccc3)cc2CN(C)Cc2c(C)nc3ccccn23)c1	23*	-55	-18	x	12	7	12	16
Cc1onc(-c2ccccc2)c1C(=O)N[C@@H]1C(=O)N2[C@@H]1SC(C)(C)[C@@H]2C(=O)O	0	-10	9	2	x	26	x	x
Cc1cc2cc(C(c3nnnn3Cc3ccc(F)cc3)N3CCc4ccccc43)c(=O)[nH]c2cc1C (centres undefined)	x	x	x	x	10	-12	x	x
COc1ccc(S(=O)(=O)n2nc(-c3cc(OC)c(OC)c(OC)c3)cc2N)cc1OC	-3	-3	-2	4	9	15	x	x
COc1cccc(C(=O)N2N=C(c3cccc(OC)c3)CC2(O)C(F)(F)F)c1 (centres undefined)	2	-6	-16	2	5	11	x	x
COc1ccc(CN2C(=O)c3ccccc3C2C(=O)NC2CCCC(C)C2C)c(OC)c1 (centres undefined)	36*	-16	-8	x	11	0	10	7
O=C(OCC(=O)N1N=C(c2ccc(Cl)cc2)CC1c1ccco1)c1ccccc1O (centres undefined)	22*	-3	-7	11	6	43	6	9
COc1ccc(N(C(=O)C2CCCCC2)S(=O)(=O)c2cccc3cccnc23)cc1	31*	-2	-7	x	6	21	21*	7
COc1ccc2[nH]c(=O)c(C(c3nnnn3Cc3ccccc3)N3CCCC(C)C3)cc2c1 (centres undefined)	x	x	x	x	7	33	x	x
CCc1nc(N2CCN(C(=O)c3ccccc3)CC2)c2c3c(sc2n1)CCCC3	22*	-21	-8	x	7	22	9	10
Cc1occc1-c1nnc(SCC(=O)Nc2ccccc2)n1CC1CCCO1 (centres undefined)	x	x	x	x	3	11	x	x
COc1cc(C=O)ccc1OCCOCCOc1ccccc1Cl	21*	-7	2	2	x	3	3	4
